Substrate in data set [1]: COc1cccc2c1C(=O)c1c(O)c3c(c(O)c1C2=O)C[C@@](O)(C(=O)CO)C[C@@H]3OC1CC(NC(=O)OCC2=C(C(=O)O)N3C(=O)[C@@H](NC(=O)CCCC(=O)O)[C@H]3SC2)C(O)C(C)O1
Put plainly: The kinetic constant(Km) value as spectrophotometrically by using Escherichia coli TEM-1 beta-lactamase (ECbL) enzyme as catalyst. The gist of the method:
(§1)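 Spectrophotometric hydrolysis at 23 °C in PBS with 12.5 μg/mL BSA. EClbL was used at 0.1 μg/mL; BCbL and ECbL at 1.0 μg/mL. […] Initial velocities were linear over 1 min.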

Substrate in data set [2]: COc1cccc2c1C(=O)c1c(O)c3c(c(O)c1C2=O)C[C@@](O)(C(=O)CO)C[C@@H]3OC1CC(NC(=O)OCC2=C(C(=O)O)N3C(=O)[C@@H](NC(=O)CCCC(=O)O)[C@H]3SC2)C(O)C(C)O1
The data set can be described thus: The kinetic constant(Km) value as spectrophotometrically by using Bacillus cereus beta-lactamase (BCbL) enzyme as catalyst. The gist of the method: as §1

Substrate in data set [3]: COc1cccc2c1C(=O)c1c(O)c3c(c(O)c1C2=O)C[C@@](O)(C(=O)CO)C[C@@H]3OC1CC(NC(=O)OCC2=C(C(=O)O)N3C(=O)[C@@H](NC(=O)CCCC(=O)O)[C@H]3SC2)C(O)C(C)O1
The data set can be described thus: The kinetic constant(Km) value as spectrophotometrically by using Enterobacter cloacae P99 beta-lactamase (ECIbL) enzyme as catalyst. The gist of the method: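 Initial-velocity kinetics at 23 °C in PBS with 12.5 μg/mL bovine serum albumin. […] Hydrolysis followed by absorbance change at 230 nm or 260 nm, linear over 1 min. Km from direct linear plots, mean of at least three independent experiments.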

B1: Beta-lactamase TEM (Escherichia coli), P62593 (protein)
chain: MSIQHFRVALIPFFAAFCLPVFAHPETLVKVKDAEDQLGARVGYIELDLNSGKILESFRPEERFPMMSTFKVLLCGAVLSRVDAGQEQLGRRIHYSQNDLVEYSPVTEKHLTDGMTVRELCSAAITMSDNTAANLLLTTIGGPKELTAFLHNMGDHVTRLDRWEPELNEAIPNDERDTTMPAAMATTLRKLLTGELLTLASRQQLIDWMEADKVAGPLLRSALPAGWFIADKSGAGERGSRGIIAALGPDGKPSRIVVIYTTGSQATMDERNRQIAEIGASLIKHW
As usually defined, the Km is the substrate concentration at which the rate is half of its maximum. As for B1, in data set [1], the Michaelis-Menten constant (Km) amounted to 73 µM.

B2: Metallo-beta-lactamase type 2 (Bacillus cereus), P14488 (protein)
chain: MKNTLLKLGVCVSLLGITPFVSTISSVQAERTVEHKVIKNETGTISISQLNKNVWVHTELGYFSGEAVPSNGLVLNTSKGLVLVDSSWDDKLTKELIEMVEKKFKKRVTDVIITHAHADRIGGMKTLKERGIKAHSTALTAELAKKNGYEEPLGDLQSVTNLKFGNMKVETFYPGKGHTEDNIVVWLPQYQILAGGCLVKSASSKDLGNVADAYVNEWSTSIENVLKRYGNINLVVPGHGEVGDRGLLLHTLDLLK
Turning to B2, the Km in data set [2] was determined as 56 µM.

B3: Beta-lactamase (Enterobacter cloacae), P05364 (protein)
chain: MMRKSLCCALLLGISCSALATPVSEKQLAEVVANTITPLMKAQSVPGMAVAVIYQGKPHYYTFGKADIAANKPVTPQTLFELGSISKTFTGVLGGDAIARGEISLDDAVTRYWPQLTGKQWQGIRMLDLATYTAGGLPLQVPDEVTDNASLLRFYQNWQPQWKPGTTRLYANASIGLFGALAVKPSGMPYEQAMTTRVLKPLKLDHTWINVPKAEEAHYAWGYRDGKAVRVSPGMLDAQAYGVKTNVQDMANWVMANMAPENVADASLKQGIALAQSRYWRIGSMYQGLGWEMLNWPVEANTVVEGSDSKVALAPLPVAEVNPPAPPVKASWVHKTGSTGGFGSYVAFIPEKQIGIVMLANTSYPNPARVEAAYHILEALQ
For B3, the Km in data set [3] is 83 µM.
